Measured values published in ChEMBL document CHEMBL1158511, “Tricyclic dihydroquinazolinones as novel 5-HT2C selective and orally efficacious anti-obesity agents” (Bioorg Med Chem Lett, 2010).

Assays:
[1] = biological target: T1, 5-hydroxytryptamine receptor 2B (Homo sapiens, UniProt P41595); assay: Agonist activity at human recombinant 5HT2B receptor expressed in HEK293E cells by FLIPR assay; format: functional, cell-based
How it was run: (§1)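 Calcium mobilization measured by FLIPR in HEK293E cells expressing human 5-HT2A, 5-HT2B or 5-HT2C receptor. Values are means of ≥2 independent 12-point dose-response curves (n ≥4 where SD is given). mCPP is the positive control.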

[2] = biological target: T2, 5-hydroxytryptamine receptor 2A (Homo sapiens, UniProt P28223); assay: Displacement of [125I]DOI from human recombinant 5HT2A receptor expressed in HEK293E cells; format: cell-based
T2 sequence (P28223 whole entry): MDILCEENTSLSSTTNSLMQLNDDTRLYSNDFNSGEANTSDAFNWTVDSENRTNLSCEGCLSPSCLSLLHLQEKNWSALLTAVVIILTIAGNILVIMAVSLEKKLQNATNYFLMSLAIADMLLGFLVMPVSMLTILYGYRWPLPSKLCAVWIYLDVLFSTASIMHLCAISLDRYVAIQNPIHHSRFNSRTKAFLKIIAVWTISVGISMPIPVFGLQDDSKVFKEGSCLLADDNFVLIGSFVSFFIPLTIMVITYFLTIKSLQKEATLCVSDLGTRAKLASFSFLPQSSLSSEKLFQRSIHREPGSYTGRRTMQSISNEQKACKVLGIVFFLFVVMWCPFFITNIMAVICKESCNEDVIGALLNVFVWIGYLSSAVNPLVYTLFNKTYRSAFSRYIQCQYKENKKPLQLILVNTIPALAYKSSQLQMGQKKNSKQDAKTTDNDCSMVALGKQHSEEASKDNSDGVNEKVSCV
How it was run: (§2)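 Radioligand binding with [125I]DOI at the human 5-HT2C or 5-HT2A receptor. Ki is the mean of ≥2 independent 12-point dose-response curves (n ≥4 where SD is given).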

[3] = biological target: T2, 5-hydroxytryptamine receptor 2A; assay: Agonist activity at human recombinant 5HT2A receptor expressed in HEK293E cells by FLIPR assay; format: functional, cell-based; how it was run: as §1
[4] = Half life in Sprague-Dawley rat at 1 mg/kg, iv; format: ADME, organism-based; design: dose 1 mg/kg, route intravenous; conditions: in vivo
How it was run: (§3)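 Male Sprague–Dawley rats were dosed at 1 mpk iv and po. Values are means of 3 animals per route.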

[5] = Half life in Sprague-Dawley rat at 1 mg/kg, po; format: ADME, organism-based; design: dose 1 mg/kg, route oral; conditions: in vivo; how it was run: as §3
[6] = Clearance in Sprague-Dawley rat at 1 mg/kg, iv; format: ADME, organism-based; design: dose 1 mg/kg, route intravenous; conditions: in vivo; how it was run: as §3
[7] = Volume of distribution at steady state in Sprague-Dawley rat at 1 mg/kg, iv; format: ADME, organism-based; design: dose 1 mg/kg, route intravenous; conditions: in vivo, read-out: Vdss; how it was run: as §3
[8] = Tmax in Sprague-Dawley rat at 1 mg/kg, po; format: ADME, organism-based; design: dose 1 mg/kg, route oral; conditions: in vivo
How it was run: (§4)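 Male Sprague–Dawley rats were dosed po only at 1 or 10 mpk. Values are means of 2 animals. AUC was collected over 4 h. Plasma and total brain levels were taken at 4 h post dose.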

[9] = Cmax in Sprague-Dawley rat at 1 mg/kg, po; format: ADME, organism-based; design: dose 1 mg/kg, route oral; conditions: in vivo; how it was run: as §4
[10] = AUC (0 to infinity) in Sprague-Dawley rat at 1 mg/kg, iv; format: ADME, organism-based; design: time infinity, dose 1 mg/kg, route intravenous; conditions: plasma; how it was run: as §3
[11] = AUC (0 to infinity) in Sprague-Dawley rat at 1 mg/kg, po; format: ADME, organism-based; design: time infinity, dose 1 mg/kg, route oral; conditions: plasma; how it was run: as §3
[12] = Oral bioavailability in Sprague-Dawley rat at 1 mg/kg; format: ADME, organism-based; conditions: in vivo; how it was run: as §3
[13] = Tmax in Sprague-Dawley rat at 10 mg/kg, po; format: ADME, organism-based; design: dose 10 mg/kg, route oral; conditions: in vivo; how it was run: as §4
[14] = Cmax in Sprague-Dawley rat at 10 mg/kg, po; format: ADME, organism-based; design: dose 10 mg/kg, route oral; conditions: in vivo; how it was run: as §4
[15] = AUC in Sprague-Dawley rat at 1 mg/kg, po after 4 hrs; format: ADME, organism-based; design: time < 4 hr, dose 1 mg/kg, route oral; conditions: plasma; how it was run: as §4
[16] = AUC in Sprague-Dawley rat at 10 mg/kg, po after 4 hrs; format: ADME, organism-based; design: time < 4 hr, dose 10 mg/kg, route oral; conditions: plasma; how it was run: as §4
[17] = Plasma concentration in Sprague-Dawley rat at 1 mg/kg, po after 4 hrs; format: ADME, organism-based; design: dose 1 mg/kg, route oral; how it was run: as §4
[18] = Plasma concentration in Sprague-Dawley rat at 10 mg/kg, po after 4 hrs; format: ADME, organism-based; design: dose 10 mg/kg, route oral; how it was run: as §4
[19] = system: Brain; assay: Drug level in Sprague-Dawley rat brain at 1 mg/kg, po after 4 hrs; format: ADME, organism-based; design: dose 1 mg/kg, route oral; conditions: in vivo; how it was run: as §4
[20] = system: Brain; assay: Drug level in Sprague-Dawley rat brain at 10 mg/kg, po after 4 hrs; format: ADME, organism-based; design: dose 10 mg/kg, route oral; conditions: in vivo; how it was run: as §4
[21] = system: Rattus norvegicus; assay: Antiobesity activity in Sprague-Dawley rat assessed as reduction of food intake at 10 mg/kg, po after 20 hrs; format: functional; design: scale not given: the % may be the effect or the level left
[22] = system: Rattus norvegicus; assay: Antiobesity activity in Sprague-Dawley rat assessed as reduction of body weight at 30 mg/kg, po after 4 days; format: functional; design: scale not given: the % may be the effect or the level left
How it was run: (§5)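 Male Sprague–Dawley rats, about 240 g (n = 8), were dosed orally once daily for 4 days with compound or vehicle (14% propylene glycol, 1% tween, 85% water, v/v/v). Body weight, food and water intake were measured daily and compared with vehicle.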

[23] = system: Rattus norvegicus; assay: Antiobesity activity in Sprague-Dawley rat assessed as reduction of caloric intake at 30 mg/kg, po after 4 days; format: functional; design: scale not given: the % may be the effect or the level left; how it was run: as §5
[24] = species on record: Rattus norvegicus; assay: Toxicity in Sprague-Dawley rat; format: organism-based; conditions: in vivo
[25] = biological target: Cytochrome P450 2C19 (Homo sapiens, UniProt P33261); assay: Inhibition of CYP2C19; format: ADME
[26] = biological target: Cytochrome P450 2D6 (Homo sapiens, UniProt P10635); assay: Inhibition of CYP2D6; format: ADME
Chain of Cytochrome P450 2D6 (P10635 whole entry): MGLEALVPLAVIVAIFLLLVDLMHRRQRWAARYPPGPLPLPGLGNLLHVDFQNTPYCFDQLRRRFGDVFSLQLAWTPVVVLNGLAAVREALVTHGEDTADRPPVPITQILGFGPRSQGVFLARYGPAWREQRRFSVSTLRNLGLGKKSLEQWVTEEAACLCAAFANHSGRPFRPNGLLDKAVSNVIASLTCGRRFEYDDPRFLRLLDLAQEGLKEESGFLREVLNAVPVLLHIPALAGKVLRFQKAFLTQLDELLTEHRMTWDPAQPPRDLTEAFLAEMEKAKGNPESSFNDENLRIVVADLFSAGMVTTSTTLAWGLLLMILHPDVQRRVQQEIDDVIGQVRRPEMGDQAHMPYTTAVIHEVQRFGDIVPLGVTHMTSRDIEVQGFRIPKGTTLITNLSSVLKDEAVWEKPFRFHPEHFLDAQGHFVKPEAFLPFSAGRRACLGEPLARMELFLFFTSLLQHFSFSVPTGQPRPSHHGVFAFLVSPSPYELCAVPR

[27] = biological target: Cytochrome P450 3A4 (Homo sapiens, UniProt P08684); assay: Inhibition of CYP3A4; format: ADME
Chain of Cytochrome P450 3A4 (P08684 whole entry): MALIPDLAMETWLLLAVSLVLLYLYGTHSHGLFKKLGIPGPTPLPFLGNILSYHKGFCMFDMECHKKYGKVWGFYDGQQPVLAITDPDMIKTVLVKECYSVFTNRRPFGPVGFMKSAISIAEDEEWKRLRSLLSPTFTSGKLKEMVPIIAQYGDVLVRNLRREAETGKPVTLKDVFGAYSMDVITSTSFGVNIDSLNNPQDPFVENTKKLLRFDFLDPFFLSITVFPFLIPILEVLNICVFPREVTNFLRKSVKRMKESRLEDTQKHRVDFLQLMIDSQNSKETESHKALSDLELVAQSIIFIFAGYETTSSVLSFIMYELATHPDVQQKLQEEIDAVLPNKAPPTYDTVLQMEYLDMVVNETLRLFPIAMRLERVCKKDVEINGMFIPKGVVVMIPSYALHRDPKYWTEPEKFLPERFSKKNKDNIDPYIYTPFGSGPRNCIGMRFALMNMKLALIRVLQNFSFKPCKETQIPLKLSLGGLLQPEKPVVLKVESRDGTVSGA

[28] = biological target: T3, CYP1A2 (Homo sapiens, UniProt P05177); assay: Inhibition of CYP1A2 at 10 uM; format: ADME
T3 sequence (P05177 whole entry): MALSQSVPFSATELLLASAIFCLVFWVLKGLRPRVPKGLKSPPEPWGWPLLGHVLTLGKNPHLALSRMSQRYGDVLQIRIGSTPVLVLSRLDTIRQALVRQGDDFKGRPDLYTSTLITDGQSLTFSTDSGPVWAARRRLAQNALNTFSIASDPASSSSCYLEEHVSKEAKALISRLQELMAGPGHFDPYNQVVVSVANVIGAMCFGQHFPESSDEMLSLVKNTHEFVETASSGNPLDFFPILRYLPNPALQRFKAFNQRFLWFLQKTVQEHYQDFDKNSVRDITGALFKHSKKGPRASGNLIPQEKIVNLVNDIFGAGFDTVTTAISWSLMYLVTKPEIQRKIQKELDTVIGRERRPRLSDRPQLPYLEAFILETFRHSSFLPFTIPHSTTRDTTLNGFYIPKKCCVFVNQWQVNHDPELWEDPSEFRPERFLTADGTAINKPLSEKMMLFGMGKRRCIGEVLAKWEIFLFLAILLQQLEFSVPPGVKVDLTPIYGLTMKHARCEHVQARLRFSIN

[29] = biological target: CYP2C9 (Homo sapiens, UniProt P11712); assay: Inhibition of CYP2C9 at 10 uM; format: ADME
Chain of CYP2C9 (P11712 whole entry): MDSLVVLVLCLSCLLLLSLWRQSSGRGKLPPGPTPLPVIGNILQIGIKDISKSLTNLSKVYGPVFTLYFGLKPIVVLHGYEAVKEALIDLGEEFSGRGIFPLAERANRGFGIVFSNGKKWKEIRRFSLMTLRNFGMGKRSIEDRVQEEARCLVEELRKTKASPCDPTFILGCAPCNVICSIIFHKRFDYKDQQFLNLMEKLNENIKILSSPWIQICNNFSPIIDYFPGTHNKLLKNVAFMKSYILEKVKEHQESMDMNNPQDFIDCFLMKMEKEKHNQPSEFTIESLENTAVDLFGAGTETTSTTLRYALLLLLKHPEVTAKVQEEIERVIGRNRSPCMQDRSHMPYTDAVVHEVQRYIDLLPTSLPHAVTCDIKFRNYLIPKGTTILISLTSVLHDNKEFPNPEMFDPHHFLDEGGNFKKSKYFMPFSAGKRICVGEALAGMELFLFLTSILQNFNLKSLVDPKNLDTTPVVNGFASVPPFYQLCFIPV

[30] = biological target: CYP2C19 (Homo sapiens, UniProt P33261); assay: Inhibition of CYP2C19 at 10 uM; format: ADME
Chain of CYP2C19 (P33261 whole entry): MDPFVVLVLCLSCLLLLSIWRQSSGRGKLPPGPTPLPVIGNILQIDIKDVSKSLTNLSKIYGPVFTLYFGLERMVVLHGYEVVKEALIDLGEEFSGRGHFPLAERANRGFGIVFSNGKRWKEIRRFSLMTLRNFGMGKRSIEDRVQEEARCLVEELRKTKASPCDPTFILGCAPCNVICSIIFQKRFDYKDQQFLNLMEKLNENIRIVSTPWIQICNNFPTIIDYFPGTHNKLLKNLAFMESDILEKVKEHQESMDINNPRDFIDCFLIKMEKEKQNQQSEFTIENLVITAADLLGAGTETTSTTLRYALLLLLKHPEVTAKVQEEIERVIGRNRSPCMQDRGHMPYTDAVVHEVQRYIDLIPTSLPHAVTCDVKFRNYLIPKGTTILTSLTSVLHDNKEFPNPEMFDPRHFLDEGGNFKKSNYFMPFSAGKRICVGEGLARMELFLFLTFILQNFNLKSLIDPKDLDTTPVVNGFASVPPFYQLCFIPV

[31] = biological target: CYP2D6 (Homo sapiens, UniProt P10635); assay: Inhibition of CYP2D6 at 10 uM; format: ADME
Chain of CYP2D6 (P10635 whole entry): as the sequence (P10635 whole entry) above

[32] = biological target: CYP3A4 (Homo sapiens, UniProt P08684); assay: Inhibition of CYP3A4 at 10 uM; format: ADME
Chain of CYP3A4 (P08684 whole entry): as the sequence (P08684 whole entry) above

[33] = biological target: hERG (Homo sapiens, UniProt Q12809); assay: Inhibition of human ERG at 10 uM by patch clamp method
Chain of hERG (Q12809 whole entry): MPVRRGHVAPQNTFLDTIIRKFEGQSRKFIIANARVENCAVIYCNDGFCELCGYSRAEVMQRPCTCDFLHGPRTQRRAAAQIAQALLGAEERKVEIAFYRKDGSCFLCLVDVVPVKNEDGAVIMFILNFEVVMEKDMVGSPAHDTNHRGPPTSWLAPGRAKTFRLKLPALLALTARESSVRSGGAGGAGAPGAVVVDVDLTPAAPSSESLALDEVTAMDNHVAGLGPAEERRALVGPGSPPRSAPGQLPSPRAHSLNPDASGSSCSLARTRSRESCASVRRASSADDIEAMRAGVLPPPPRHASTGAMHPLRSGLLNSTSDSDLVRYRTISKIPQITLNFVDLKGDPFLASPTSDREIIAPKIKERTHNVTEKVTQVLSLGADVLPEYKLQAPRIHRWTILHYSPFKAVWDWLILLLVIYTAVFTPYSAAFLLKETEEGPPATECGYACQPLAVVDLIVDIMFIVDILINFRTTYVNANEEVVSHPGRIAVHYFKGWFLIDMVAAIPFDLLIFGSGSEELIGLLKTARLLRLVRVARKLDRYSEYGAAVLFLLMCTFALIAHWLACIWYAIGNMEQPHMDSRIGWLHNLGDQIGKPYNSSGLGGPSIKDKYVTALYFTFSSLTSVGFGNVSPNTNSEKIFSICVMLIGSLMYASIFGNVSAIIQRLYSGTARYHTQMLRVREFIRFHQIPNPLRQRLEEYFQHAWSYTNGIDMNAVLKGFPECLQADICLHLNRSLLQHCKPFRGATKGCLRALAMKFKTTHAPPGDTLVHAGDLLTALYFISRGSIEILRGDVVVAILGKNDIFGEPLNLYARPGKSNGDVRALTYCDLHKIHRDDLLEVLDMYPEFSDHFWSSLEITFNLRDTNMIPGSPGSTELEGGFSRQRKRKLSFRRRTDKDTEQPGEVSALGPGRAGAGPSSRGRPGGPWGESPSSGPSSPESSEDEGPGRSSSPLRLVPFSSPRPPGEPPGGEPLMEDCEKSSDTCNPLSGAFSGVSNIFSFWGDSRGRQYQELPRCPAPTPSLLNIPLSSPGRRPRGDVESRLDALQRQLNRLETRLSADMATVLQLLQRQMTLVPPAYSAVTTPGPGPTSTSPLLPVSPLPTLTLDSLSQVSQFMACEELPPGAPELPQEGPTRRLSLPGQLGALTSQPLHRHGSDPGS

[34] = biological target: T4, Cytochrome P450 1A2 (Homo sapiens, UniProt P05177); assay: Inhibition of CYP1A2; format: ADME
T4 sequence (P05177 whole entry): T3 sequence (P05177 whole entry)

[35] = biological target: Cytochrome P450 2C9 (Homo sapiens, UniProt P11712); assay: Inhibition of CYP2C9; format: ADME
Chain of Cytochrome P450 2C9 (P11712 whole entry): as the sequence (P11712 whole entry) above

[36] = biological target: T5, 5-hydroxytryptamine receptor 2C (Homo sapiens, UniProt P28335); assay: Displacement of [125I]DOI from human recombinant 5HT2C receptor expressed in HEK293E cells; format: cell-based; how it was run: as §2
T5 sequence (P28335 whole entry): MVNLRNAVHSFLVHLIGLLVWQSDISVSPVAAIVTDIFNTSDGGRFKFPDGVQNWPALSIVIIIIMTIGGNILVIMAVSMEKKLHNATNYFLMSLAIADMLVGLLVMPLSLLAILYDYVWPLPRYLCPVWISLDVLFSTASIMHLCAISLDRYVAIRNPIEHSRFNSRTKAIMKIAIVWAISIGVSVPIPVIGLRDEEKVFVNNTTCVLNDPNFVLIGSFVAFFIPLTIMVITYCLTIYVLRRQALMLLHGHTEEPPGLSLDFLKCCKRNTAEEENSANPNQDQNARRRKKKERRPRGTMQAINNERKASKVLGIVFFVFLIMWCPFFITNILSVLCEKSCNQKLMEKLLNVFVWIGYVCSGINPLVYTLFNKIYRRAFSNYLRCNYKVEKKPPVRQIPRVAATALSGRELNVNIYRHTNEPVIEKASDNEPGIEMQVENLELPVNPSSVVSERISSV

[37] = biological target: T5, 5-hydroxytryptamine receptor 2C; assay: Agonist activity at human recombinant 5HT2C receptor expressed in HEK293E cells by FLIPR assay; format: functional, cell-based; how it was run: as §1
[38] = biological target: T1, 5-hydroxytryptamine receptor 2B; assay: Displacement of [3H]LSD from human recombinant 5HT2B receptor expressed in HEK293E cells

T1 sequence (P41595 whole entry): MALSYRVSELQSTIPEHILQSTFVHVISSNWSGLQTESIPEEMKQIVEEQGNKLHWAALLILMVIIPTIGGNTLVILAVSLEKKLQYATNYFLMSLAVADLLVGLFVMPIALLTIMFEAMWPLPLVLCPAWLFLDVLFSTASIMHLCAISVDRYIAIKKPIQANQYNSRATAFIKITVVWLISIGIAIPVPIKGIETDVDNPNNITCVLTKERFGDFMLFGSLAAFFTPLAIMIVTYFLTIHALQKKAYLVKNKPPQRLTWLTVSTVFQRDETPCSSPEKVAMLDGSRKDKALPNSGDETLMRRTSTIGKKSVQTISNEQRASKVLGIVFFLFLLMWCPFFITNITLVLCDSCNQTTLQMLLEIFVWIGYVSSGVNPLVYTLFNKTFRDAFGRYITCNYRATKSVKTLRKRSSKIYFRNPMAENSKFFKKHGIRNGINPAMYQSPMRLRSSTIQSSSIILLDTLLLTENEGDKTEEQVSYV

Cc1cccc2c1C(=O)NC1CNCCN21 (single isomer, unassigned; (+))
EC50 [1]: > 10000 nM | Ki [2]: 229 nM | EC50 [3]: > 10000 nM | half-life [4]: 54 min | half-life [5]: 150 min | clearance [6]: 27 mL/min/kg | Vd [7]: 1.3 L/kg | Tmax [8]: 60 min | Cmax [9]: 293 nM | AUC(0-inf) [10]: 2.34 µM·h | AUC(0-inf) [11]: 1.15 µM·h | bioavailability [12]: 49% | Tmax [13]: 30 min | Cmax [14]: 5380 nM | AUC at 4 h [15]: 1.04 µM·h | AUC at 4 h [16]: 1.24 µM·h | concentration at 4 h [17]: 219 nM | concentration at 4 h [18]: 2120 nM | Drug uptake [19]: 326 nmol/kg | Drug uptake [20]: 3010 nmol/kg | Activity [21]: 22% | Activity [22]: 4.1% | Activity [23]: 16% | Activity [24]: Non-toxic | IC50 [25]: > 40000 nM | IC50 [26]: > 40000 nM | IC50 [27]: > 40000 nM | inhibition at 10 µM [28]: > 50% | inhibition at 10 µM [29]: > 50% | inhibition at 10 µM [30]: > 50% | inhibition at 10 µM [31]: > 50% | inhibition at 10 µM [32]: > 50% | inhibition at 10 µM [33]: 37% | IC50 [34]: > 40000 nM | IC50 [35]: > 40000 nM | Ki [36]: 89 nM | EC50 [37]: 45 nM | Ki [38]: 8.6 nM
